# High-throughput results as filed in PubChem BioAssay.
# NR2E3 ag-1 – agonists of human NR2E3 nuclear receptor; CHO-S Gal4-NCOR/VP16-NR2E3 two-hybrid, luciferase; inhibition of corepressor binding, % at 3.98 µM; 360,000 compounds, 0.35% hits;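 active means inhibition above the mean of all tested compounds plus 3 SD, cut at about 70% in these data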;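 further: 0% = DMSO with NR2E3 transfected cells and 100% = cells lacking NR2E3 construct; higher means lower luciferase signal from less NR2E3 corepressor binding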
# VLA-4 inh – inhibition in a human VLA-4 binding assay; P13612; VLA-4 expressing cells, ligand binding flow cytometry; inhibition, % (about 7 µM as worked out from the volumes in the protocol); 330,000 compounds, 0.2% hits; in the data active means inhibition above about 50%
# PG9 Ab binder – binds the HIV-1 gp120 antibody PG9; AID 624416; inhibition, % at 6.7 µM; TR-FRET gp120-PG9 antibody binding; 360,000 compounds, 0.43% hits; in the data active means inhibition above about 8.5%
# NR1D1 modulator – Rev-erb alpha (human) modulation. Rev-erbα–FITC-DNA binding, fluorescence polarization, 90 min. activity, % at 10 µM. 370,000 compounds, 0.79% hits;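 active means activity above about 14%, limit read from the data; passing the limit was not always enough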;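 further: 0% = DMSO wells with 35 nM protein and 100% = DMSO wells with 750 nM protein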
# Target sequence (P20393 whole entry, looked up): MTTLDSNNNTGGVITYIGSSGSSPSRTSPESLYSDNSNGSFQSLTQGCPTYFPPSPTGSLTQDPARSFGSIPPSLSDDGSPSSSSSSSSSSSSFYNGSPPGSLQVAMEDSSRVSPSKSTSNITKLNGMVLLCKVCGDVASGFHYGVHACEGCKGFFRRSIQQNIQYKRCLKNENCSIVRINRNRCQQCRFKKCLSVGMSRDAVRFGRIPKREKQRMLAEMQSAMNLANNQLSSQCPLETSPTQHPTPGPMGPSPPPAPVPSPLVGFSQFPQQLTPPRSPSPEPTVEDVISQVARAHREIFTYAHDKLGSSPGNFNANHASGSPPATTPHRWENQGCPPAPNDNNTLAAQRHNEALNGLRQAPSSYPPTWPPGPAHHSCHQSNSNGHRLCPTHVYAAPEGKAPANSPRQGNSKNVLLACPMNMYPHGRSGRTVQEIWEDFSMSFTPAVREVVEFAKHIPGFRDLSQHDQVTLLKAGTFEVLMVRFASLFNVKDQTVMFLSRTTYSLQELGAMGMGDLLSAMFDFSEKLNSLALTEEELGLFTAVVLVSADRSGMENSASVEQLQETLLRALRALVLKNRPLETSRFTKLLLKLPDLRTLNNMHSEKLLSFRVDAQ
# NR2E3 ag-2 – NR2E3 (human) agonism | Q9Y5X4 | 320,000 compounds, 0.12% hits | inhibition of corepressor binding, % at 4.78 µM | GST-NR2E3/biotin-RetCOR TR-FRET, 1536-well | AID 2300;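 active means percent inhibition above the cutoff of mean plus 3 SD of all tested compounds, set per screening campaign, cut at about 20% in these data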;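 further: 0% = DMSO wells and 100% = biotin wells as full block of FRET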
#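 Test system – NR2E3–RetCOR corepressor complex · Quantity – NR2E3 fusion 1.35 nM · Buffer or medium – Tris pH 7.5 · Incubation – Compound–protein incubation for 5 h at 4 °C · Technique – TR-FRET, Eu(K)-anti-GST donor, streptavidin-D2 acceptor, ex 340, em 617/671 nm · Evaluation – percent inhibition of 671/617 nm emission ratio versus biotin and DMSO controls · Plate – 1536-well format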
# PG9 binder conf – PG9 antibody binding, confirmed; shares compounds with PG9 Ab binder; TR-FRET PG9 antibody binding, biochemical; inhibition, % at 6.7 µM; 1,500 compounds, 90% hits; in the data active means inhibition above about 9%
# PGV04 Ab binding – binds control antibody PGV04 in PG9 binder counter-screen; shares compounds with PG9 Ab binder; TR-FRET PGV04 antibody-gp120 binding, biochemical; inhibition, % at 6.7 µM; 1,500 compounds, 95% hits; AID 651604; in the data active means inhibition above about 9.5%
# NR1D1 mod conf – confirmation of modulators of human Rev-erb alpha DNA binding; 3,000 compounds, 61% hits; AID 1259319; shares compounds with NR1D1 modulator; activation, % at 25 µM; Rev-erb alpha FITC-DNA binding, fluorescence polarization, 90 min;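 active means activation at or above a set limit, or at least 3 SD above the negative control mean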;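 further: 0% = 35 nM protein with DMSO and 100% = 750 nM protein high control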
# * marks the source's active call; other numbers are inactive results; . = no result given. This is a sample that favours compounds with a hit; in the whole collection about 1.6% have one here.
SMILES,NR2E3 ag-1,VLA-4 inh,PG9 Ab binder,NR1D1 modulator,NR2E3 ag-2,PG9 binder conf,PGV04 Ab binding,others
COc1cccc(C(=O)OCC(=O)Nc2sc3c(c2C(N)=O)CCC3)c1O,-40,1,0,0,-2,.,.,
C/C(=N\NC(=S)NCCc1ccccc1)c1ccc(Cl)cc1Cl,-34,-4,-1,8,2,.,.,
COCCNc1nc2c(S(=O)(=O)c3cc(C)ccc3C)nnn2c2ccccc12,-7,-3,46*,45*,4,29*,55*,NR1D1 mod conf=19*
COC(=O)c1ccc(C(=S)N2CCOCC2)cc1,-2,-6,1,0,0,.,.,
COc1ccc(S(=O)(=O)N2CCC(c3nc4ccccc4o3)CC2)c(OC)c1,.,.,.,3,.,.,.,
Cc1cc(C)c(C#N)c(SCCS(=O)(=O)Cc2ccc(Cl)cc2)n1,4,-6,11*,36*,-3,22*,31*,NR1D1 mod conf=18*
O=C(COc1ncnc2cc([N+](=O)[O-])ccc12)N(CCc1ccccc1)Cc1ccccc1,-8,15,16*,1,6,26*,41*,
CCOc1ccc(OCCSc2nc3ccccc3c(=O)[nH]2)cc1,1,20,39*,26*,7,37*,52*,NR1D1 mod conf=11
Cc1nnc(NC(=O)c2ccc(-c3ccc(Cl)cc3)o2)s1,-3,3,11*,5,-5,13*,27*,
Cc1ccc(NC(=O)Cn2cc(C(=O)C3CC3)c3ccccc32)cc1,1,6,10*,1,0,8,11*,
Cc1ccc(-c2nc3ncccc3o2)cc1NC(=O)COc1ccccc1,-6,8,9.1*,22*,0,13*,18*,NR1D1 mod conf=9
Cc1ccc(C#N)c(SCc2cc3c(cc2Cl)OCO3)n1,6,12,-4,11,5,.,.,
CC(=O)Nc1ccc(OC(C)=O)cc1,.,.,.,-2,.,.,.,
COc1ccc(-c2nnc(SCC(=O)Nc3nc4ccccc4s3)n2C)cc1,-11,.,0,2,.,.,.,
COc1ccc(NC(=O)c2oc3ccccc3c2NC(=O)c2ccc(OC)c(OC)c2)c(OC)c1,-8,.,1,2,.,.,.,
COc1ccc(S(=O)(=O)Nc2ccccn2)cc1,-4,9,-2,5,2,.,.,
COC(=O)c1cc(S(=O)(=O)N2CCC(c3ccccc3)C2)c[nH]1 (stereo not drawn),33,13,-1,2,3,.,.,
Cc1ccc2nc(SCC(=O)NCc3cccs3)c(C#N)cc2c1,-1,9,15*,47*,0,37*,49*,NR1D1 mod conf=22*
COC(=O)[C@]1(Cc2ccccc2)N[C@H](CN(C)C(=O)Nc2ccc(OC)cc2)[C@@H]2C(=O)N(C)C(=O)[C@@H]21,-29,-4,-2,1,.,.,.,
Cc1cc2n(n1)C(c1cn(-c3ccccc3)nc1C)Nc1c(C)cccc1-2 (stereo not drawn),-5,5,15*,10,3,15*,22*,
CC(C)(C)c1ccc(S(=O)(=O)N2CCCC2C(=O)N2CCN(c3ccccc3)CC2)cc1 (stereo not drawn),.,.,.,-3,.,.,.,
COc1ccc(CCn2c(S)nc3ccccc3c2=O)cc1,-17,5,24*,37*,5,42*,50*,NR1D1 mod conf=8
Cc1cc(-c2cccc(Br)c2)c(C#N)c(N)n1,-20,2,34*,21*,19,38*,61*,NR1D1 mod conf=7
COc1ccc(CN(CC#Cc2ccccc2)Cc2ccccc2)c(OC)c1,.,.,.,1,.,.,.,
O=C(NCCc1ccccc1)OCc1cn(Cc2cc(F)ccc2F)nn1,.,.,.,2,.,.,.,
SMILES,NR2E3 ag-1,VLA-4 inh,PG9 Ab binder,NR1D1 modulator,NR2E3 ag-2,PG9 binder conf,PGV04 Ab binding,others
Cc1cc(NC(=O)CSc2nc3ccccc3c(=O)n2Cc2ccc(F)cc2)no1,-26,6,42*,52*,-1,62*,65*,NR1D1 mod conf=26*
O=C(CCCCn1c(=S)[nH]c2ccsc2c1=O)NCc1ccc2c(c1)OCO2,18,-5,15*,20*,1,16*,28*,NR1D1 mod conf=14
O=C(C1CCN(c2ncnc3c2sc2cccc(F)c23)CC1)N1CCN(Cc2ccc(F)cc2)CC1,.,.,.,11,.,.,.,
Cc1cccc(NC(=O)CCN2C(=O)c3ccccc3C2=O)n1,-7,22,2,6,0,.,.,
C=CCN1[C@H](CO)[C@H](c2ccc(Br)cc2)[C@@H]1C#N,.,.,.,3,.,.,.,
Cc1ccc(CNC(=O)OC(C)(C)C)c(/C=C/S(=O)(=O)NC2CCCC2)c1,.,.,.,-3,.,.,.,
COc1ccccc1CCNC(=O)c1cc(-c2ccccn2)nc2ccccc12,-8,.,27*,12,.,22*,32*,
O=C1Cc2c([nH]c3ccc(Br)cc23)-c2ccccc2N1,8,.,11*,-8,.,16*,22*,
Cc1ccc(-n2ncc(C#N)c2N)cc1,-5,8,-1,-3,7,.,.,
C=CC[n+]1c(C)csc1Nc1cccc(Br)c1,-9,-13,0,11,-3,.,.,
COc1cccc(-c2ccc(C#N)c(SCC(=O)NCCc3cccc(Cl)c3)n2)c1,0,10,22*,34*,13,24*,43*,NR1D1 mod conf=23*
COc1ccc(CCNC(=O)CSc2ncc(C(=O)Nc3ccccc3)c(=O)n2C)cc1,24,19,-1,12,-2,.,.,
Cc1cc(-c2sccc2Br)nc(-n2cccc2)n1,3,.,11*,50*,.,23*,32*,NR1D1 mod conf=27*
O=C(Cn1c(=O)c2cccn2c2ccccc21)NCCc1ccc(Cl)cc1,-25,5,36*,66*,10,40*,43*,NR1D1 mod conf=27*
Cc1cc(NC(=O)c2ccc(Cl)cc2)ccc1NC(=O)c1ccccc1Cl,-43,-5,1,-7,-2,.,.,
CCN(CC)C(=O)CC[C@@H]1CC[C@]2(CCCN(Cc3nccs3)C2)O1,.,.,.,1,.,.,.,
O=C(Cn1ccc2ccccc2c1=O)NCC1COc2ccccc2O1 (stereo not drawn),-4,11,17*,-1,0,21*,27*,
CCC(=O)c1cn(CC(=O)Nc2cc(C)ccc2C)c2ccccc12,-1,14,19*,32*,6,16*,22*,NR1D1 mod conf=21*
